Assay results gathered from unrelated publications.
Each line is one published result; the experiments were not run side by side.
Target: Serine/threonine-protein kinase N1 (PKN1, Homo sapiens, UniProt Q16512)

Compound	test	setting	endpoint	result
CCCCN(CCCC)C(=O)CN1C[C@H](c2cc(OC)c3c(c2)OCO3)[C@@H](C(=O)O)[C@@H]1CC(C)(C)CCC	cell-free assay, competition with immobilised ligand	1 µM	remaining binding	100%
C[C@H]1CCN(c2nccc(-c3cnn4ncccc34)n2)C1	binding	1 µM	remaining binding	100%
CNC(=O)Nc1ccc2c(c1)CC[C@@]21OC(=O)N(CC(=O)N(Cc2ccc(F)cc2)[C@@H](C)C(F)(F)F)C1=O	cell-free assay, competition with immobilised ligand	1 µM	remaining binding	85%
CO[C@@H](C)Cn1c(=O)n(C)c2cnc3ccc(-c4cncc(C(C)(C)O)c4)cc3c21	enzyme activity, inhibitor	1 µM	activity vs control	94%
CC(C)(C)c1nc(-c2cccc(NS(=O)(=O)c3c(F)cccc3F)c2F)c(-c2ccnc(N)n2)s1	enzyme activity, inhibitor, radiometric	1 µM	remaining activity	101%
COc1cccc2c(NCc3ccccc3)nc(-n3c(N)nc4ccccc43)nc12	target engagement in cells, inhibitor, chemoproteomics	20 mM	inhibition	0.9%
CN(C)C1CCN(CC#Cc2nn(C3CCCC3)c3nc(NCc4ccccc4)ncc23)C1 (stereo not drawn)	enzyme activity, inhibitor, FRET	0.1 µM	inhibition	-1%
CC(=O)C1=C(C)N(c2cccc(C(F)(F)F)c2)C(=O)N[C@@H]1c1ccc(C#N)nc1	cell-free assay, competition with immobilised ligand	1 µM	remaining binding	71.1%
C[S+]([O-])c1ccc(-c2nc(-c3ccncc3)c(-c3ccc(F)cc3)[nH]2)cc1 (stereo not drawn)	cell-free assay	0.5 µM	remaining signal	96.5%
C[C@H](c1cccc(C#N)c1)n1cc(Cl)cc(C(N)=O)c1=N	cell-free assay, competition with immobilised ligand	1 µM	remaining binding	65%
Cc1ccc(C(=O)NCc2ccsc2)cc1C#Cc1cn(C(C)C)c2ncnc(N)c12	enzyme activity, inhibitor	1 µM	activity vs control	93%
Cn1cncc1C1=CN(c2ncnc3[nH]cnc23)CCS1	enzyme activity, inhibitor, radiometric	2 µM	inhibition	87.7%
O=c1c(O)c(-c2ccc(O)c(O)c2)oc2cc(O)cc(O)c12	enzyme activity, inhibitor	1 µM	activity vs control	69%
O=C1NC(=O)c2cc(Nc3ccc(F)cc3)c(Nc3ccc(F)cc3)cc21	cell-free assay	0.5 µM	remaining signal	97.7%
C[C@@H](c1ccc2nccn2c1)n1nnc2ncc(-c3cnn(C)c3)nc21	enzyme activity, inhibitor	1 µM	activity vs control	91%
C[C@H](NC(=O)c1cnc2n1[C@](C)(Cc1ccc(C#N)cc1)C(=O)N2c1cc(Cl)c(F)c(Cl)c1)C(=O)NC1(c2ccccn2)CC1	cell-free assay, competition with immobilised ligand	1 µM	remaining binding	100%
COc1ncc(Nc2ncc([C@@H](C)N3CCN(S(C)(=O)=O)CC3)cc2-c2nc(C)nc(N)n2)cc1F	enzyme activity, inhibitor	1 µM	activity vs control	94%
Cc1c(NC(=O)c2cc(C(N)=O)nc3cc(F)ccc23)c(C(F)(F)F)nn1Cc1ccc(C(C)(C)C)cc1	cell-free assay, competition with immobilised ligand	1 µM	remaining binding	100%
Nc1ncnc2occ(-c3ccc(NC(=O)Nc4cc(C(F)(F)F)ccc4F)cc3)c12	cell-free assay, inhibitor	20 µM	remaining signal	83%
Cn1c2c(Cl)c(Cl)ccc2c2cc(N)[nH]c(=O)c21	thermal stability, DSF	10 µM	ΔTm	0.6 °C

Compound	test	setting	endpoint	result
Cc1ccc(NC(=O)c2ccc(CN3CCN(C)CC3)cc2)cc1Nc1nc(-c2cccnc2)cs1	cell-free assay	0.5 µM	remaining signal	99.3%
CCOc1cc(-c2nncn2C)ccc1Nc1ncc2cc(C)nc(NCC(C)(C)C)c2n1	enzyme activity, inhibitor, FRET	1 µM	inhibition	< 15%
O=C1Nc2ccc(Cl)cc2C1=Cc1cc(Cl)c(O)c(Cl)c1	cell-free assay	0.5 µM	remaining signal	93%
CC[C@@H]1C(=O)N(C)c2cnc(Nc3ccc(C(=O)NC4CCN(C)CC4)cc3OC)nc2N1C1CCCC1	enzyme activity, inhibitor	1 µM	activity vs control	77%
COc1cc(-c2cc(-c3ccc(N4CCNCC4)cc3)cnc2C)cc(OC)c1OC	enzyme activity, inhibitor	0.1 µM	inhibition	10%
O=C(Nc1cnn(-c2csc(C(=O)NC3COC3)c2)c1)Nc1c(F)cccc1Cl	enzyme activity, inhibitor	5 µM	remaining activity	96.5%
COc1cc2ncnc(Nc3ccc(F)c(Cl)c3)c2cc1OCCCN1CCOCC1	cell-free assay	0.5 µM	remaining signal	105%
O=C(Nc1cnn(-c2csc(C(=O)NC3COC3)c2)c1)Nc1ccccc1Cl	enzyme activity, inhibitor	5 µM	remaining activity	110%
Nc1cc(N)c(N)cc1N	enzyme activity, inhibitor	1 µM	activity vs control	72%
CCN1CCC2(CC1)NC(=O)c1c(c3ccc(Cl)c(Cl)c3n1C)C2C#N (racemic)	thermal stability, DSF	10 µM	ΔTm	1 °C
Cc1cc(F)c(Nc2ncnc3cc(OCc4ccccc4)ccc23)cc1O.Cl	enzyme activity, inhibitor	1 µM	activity vs control	89%
CC(C)(O)[C@H]1CC[C@H](Nc2ccc3ncc(-c4cccc(C(F)(F)F)c4)n3n2)CC1	enzyme activity, inhibitor	1 µM	remaining activity	65.5%
O=C(CSc1nc2nccnc2c(=O)n1CCc1ccccc1)Nc1nccs1	enzyme activity, inhibitor	10 µM	inhibition	4%
FC(F)(F)c1ccc2c(c1)nc(-c1cccnc1)n2C1CC1	cell-free assay, competition with immobilised ligand	1 µM	remaining binding	100%
CC(=O)c1cnc2ccc(-c3cc(Cl)c(O)c(Cl)c3)nc2c1N[C@H]1CC[C@H](CN(C)C)CC1	enzyme activity, inhibitor	1 µM	activity vs control	0%
COc1cc2ncnc(Nc3ccc(Oc4ccccc4)cc3C)c2cc1OC	enzyme activity, inhibitor	1 µM	inhibition	4%
CS(=O)(=O)NCC[C@H](NC(=O)c1cncc2c1cnn2-c1ccc(F)cc1)c1ccnc(S(C)(=O)=O)c1	cell-free assay, competition with immobilised ligand	1 µM	remaining binding	100%
CC1(C)NC(=O)c2[nH]c3c(Cl)c(Cl)ccc3c2C1C#N (stereo not drawn)	thermal stability, DSF	10 µM	ΔTm	0.4 °C
CN1CC(Oc2cnc(C#N)cc2-c2ccn3nc(NC(=O)C4CC4)cc3c2)C1	enzyme activity, inhibitor	1 µM	inhibition	-9%
